YB-1 expression: YB-1 expression inhibition | U2OS, qRT-PCR YB-1 vs CDIP delta delta Cp, 16 h; active compounds read high; zero = DMSO, each unit about twofold | delta delta Cp (YB-1 minus CDIP) (test concentration not listed) | 0.37% of 30,000 active | AID 434959;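 active = delta delta Cp rounded down to an integer at or above 3, about 3 SD of DMSO wells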;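 note: higher means less YB-1 transcript or more CDIP transcript relative to DMSO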
INS-1E rescue: preserves ATP levels in cytokine-treated INS-1E cells; INS-1E cytokine-induced death, ATP luminescence, 48 h; normalised: neutral wells 0, positive control 100; protection from cytokine-induced ATP loss, % at 10 µM; 0.1% of 20,000 active; AID 488910;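 active = mean replicate protection from cytokine-induced ATP loss at least 50% and at least 75% of replicates each reaching 50%; inconclusive = meets only one of the two criteria, mean or replicate share; inactive = fails both the mean and replicate share criteria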
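Material: INS-1E rat cells; Quantity: 8000 cells/well; Buffer or medium: phenol-red-free RPMI with 5% fetal bovine serum; Probe or stimulus: cytokine cocktail of IFN-γ, TNF-α and IL-1β; Compound dosing: single test concentration per compound, delivered by pin transfer; Incubation: 48 h co-treatment, 10 min post-lysis read; Signal: CellTiter-Glo luminescence.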
T cruzi HTS: inhibitors of intracellular Trypanosoma cruzi; 4.9% of 22,000 active; intracellular Trypanosoma cruzi in host cells, plate reader; AID 651903; activity score (inhibition), % at 5.01 µM; in the data active = activity score above about 55%; inconclusive = no clear call, values can overlap the other calls;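 note: parasites and compound incubated about four days before reading; 0% = median of neutral control wells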
* = called active by the depositor; ? = inconclusive; · = no result given. The entries come from a sample that favours hits as a whole.

SMILES	YB-1 expression	INS-1E rescue	T cruzi HTS
C[C@@H]1CN([C@@H](C)CO)C(=O)c2cccc(NC(=O)C3CC3)c2O[C@H]1CN(C)Cc1ccc(Oc2ccccc2)cc1	-0.277	-68.4	63.1*
C[C@H](CO)N1C[C@H](C)[C@H](CN(C)S(=O)(=O)c2ccc(F)cc2)Oc2ccc(NC(=O)Nc3ccc(C(F)(F)F)cc3)cc2CC1=O	0.397	-66.8	69.3*
COc1ccc(C(=O)NC(CO)(CO)CO)cc1OC	-0.77	·	·
C[C@H]1CN([C@@H](C)CO)C(=O)Cc2cc(NC(=O)CCC(F)(F)F)ccc2O[C@@H]1CN(C)Cc1ccc(C(=O)Nc2ccccc2N)cc1	-0.0882	-3.4	44.7
Cc1ccc(C(=O)Nc2ccccc2)c(C)n1	0.0511	·	·
O=C(O)CCCCCCC(=O)N/N=C/c1ccc(CO)o1	-0.298	2.2	-13.4
C[C@H](CO)N1C[C@H](C)[C@H](CN(C)Cc2ccc(Cl)c(Cl)c2)Oc2ccc(NC(=O)Nc3ccc(C(F)(F)F)cc3)cc2C1=O	0.0834	-25.1	90.6*
C[C@H](CO)N1C[C@H](C)[C@H](CN(C)C(=O)Nc2ccc3c(c2)OCO3)Oc2ncc(C#Cc3ccc(F)cc3)cc2C1=O	0.0503	-2.5	-16.9
C[C@H](CO)N1C[C@H](C)[C@@H](CN(C)CC2CCCCC2)Oc2c(NC(=O)NC3CCCCC3)cccc2C1=O	-0.432	-13.1	22.8
COc1ccc(CN(C)C[C@@H]2Oc3ccc(NS(=O)(=O)c4cccs4)cc3CC(=O)N([C@H](C)CO)C[C@H]2C)cc1	-0.151	4.3	15.6
Cc1ccc(S(=O)(=O)N(C)C[C@H]2Oc3ccc(NC(=O)Nc4ccc(C(F)(F)F)cc4)cc3CC(=O)N([C@H](C)CO)C[C@H]2C)cc1	0.0911	-4.6	64.0*
Cc1noc(C)c1S(=O)(=O)Nc1ccc2c(c1)C(=O)N([C@H](C)CO)C[C@H](C)[C@@H](CN(C)C(=O)Nc1ccc(C(F)(F)F)cc1)OCCCC[C@@H](C)O2	0.22	2.2	58.0*
C[C@@H]1CN([C@@H](C)CO)C(=O)Cc2cc(NC(=O)Nc3ccc(C(F)(F)F)cc3)ccc2O[C@@H]1CN(C)Cc1ccc(Cl)c(Cl)c1	0.1	-36.6	56.5*
C=C(C(=O)O[C@H]1C/C=C(/C)C[C@H](O)[C@H]2[C@H](C)C(=O)O[C@@H]2/C=C\1C)[C@@H]1CCC(=C)[C@@H]2C[C@H](O[C@@H]3O[C@H](COC(=O)CC(=O)O)[C@@H](O)[C@H](O)[C@H]3O)C(=C)[C@@H]2C1	0.245	·	·
Cc1ccc(S(=O)(=O)Nc2ccc3c(c2)CC(=O)N([C@H](C)CO)C[C@H](C)[C@H](CN(C)S(=O)(=O)c2ccccc2)O3)cc1	0.379	5.3	-7.1
COC(=O)/C=C1/NCC(OC(=O)c2ccc(C(C)(C)C)cc2)CNC1=O (stereo unspecified)	-0.053	·	·
C[C@@H]1CN([C@H](C)CO)C(=O)c2cc(NC(=O)Nc3ccc4c(c3)OCO4)ccc2O[C@@H]1CN(C)Cc1ccc(-c2ccccc2)cc1	0.398	-24.6	87.5*
Cc1cc(O)c(Cc2c(O)cc(C)c(C=O)c2O)c(O)c1C	-0.0983	·	·
C[C@@H]1CN([C@H](C)CO)C(=O)c2cccc(NC(=O)NC3CCCCC3)c2O[C@H]1CN(C)CC1CCCCC1	-0.699	-57.1	83.1*
Cc1c(O)c(C(=O)c2nn[nH]n2)c(=O)n(-c2ccccc2)c1-c1ccccc1	0.398	·	·
C[C@H](CO)N1C[C@H](C)[C@H](CN(C)Cc2ccc(Cl)c(Cl)c2)Oc2ccc(NC(=O)Nc3ccc(F)cc3)cc2CC1=O	-0.109	-14.7	?
C/C1=C/C[C@]2(C)C(=O)C(=O)C([C@H](C)CO)[C@H]2C/C=C(/C)[C@@H](O)CC/C(C)=C\CC1 (stereo partly specified)	-0.593	·	·
CC(=O)Oc1ccc2c(=O)c(Oc3ccc(Cl)cc3)c(C)oc2c1	-0.0307	·	·
C[C@H](CO)N1C[C@H](C)[C@H](CN(C)S(=O)(=O)c2cn(C)cn2)Oc2ccc(NC(=O)Nc3ccc(F)cc3)cc2CC1=O	-0.0918	2.7	-8.1
CC(=NC1CC1)c1c(C)[nH]n(-c2nc3ccccc3s2)c1=O	-0.238	·	·
SMILES	YB-1 expression	INS-1E rescue	T cruzi HTS
CC(C)N1C/C(=C/c2ccccc2)C(=O)/C(=C/c2ccccc2)C1	0.349	·	·
C[C@@H]1CN([C@H](C)CO)C(=O)c2cc(NC(=O)Nc3ccc(C(F)(F)F)cc3)ccc2O[C@H]1CN(C)Cc1ccc(-c2ccccc2)cc1	0.13	-67.8	85.9*
C[C@@H]1CN([C@H](C)CO)C(=O)c2cccc(NC(=O)c3ccncc3)c2O[C@@H]1CN(C)Cc1ccc(C(F)(F)F)cc1	0.609	-4.9	-1.3
COC(=O)c1ccc(Oc2ccc(Cl)cc2Cl)o1	0.0463	·	·
C[C@H](CO)N1C[C@H](C)[C@H](CN(C)C)Oc2ncc(C#CCN(C)C)cc2C1=O	-0.28	·	-14.8
C[C@H]1CN([C@@H](C)CO)C(=O)Cc2cc(NC(=O)Nc3ccccc3)ccc2O[C@@H]1CN(C)Cc1ccc(C(F)(F)F)cc1	-0.000628	-24.4	26.7
Cc1noc(C)c1S(=O)(=O)Nc1ccc2c(c1)CC(=O)N([C@H](C)CO)C[C@@H](C)[C@H](CN(C)Cc1ccc(Cl)c(Cl)c1)O2	-0.11	-20.1	63.0*
Cc1cc(-c2nnc(SCC(=O)c3ccccc3Cl)n2C)no1	0.0696	·	·
N#Cc1ccc(C=NCCN2CCNC2=O)cc1	-0.0146	·	·
O=C(CCCCCCC(=O)Nc1ccccc1O)N/N=C/c1ccccc1O	0.246	8.3	23.5
C[C@H]1CN([C@@H](C)CO)C(=O)c2cccc(NC(=O)Nc3ccc(C(F)(F)F)cc3)c2O[C@@H]1CN(C)C	-0.332	-11.9	38.4
COc1ccc(S(=O)(=O)N(C)C[C@H]2Oc3c(NC(=O)Nc4ccc(C(F)(F)F)cc4)cccc3C(=O)N([C@H](C)CO)C[C@@H]2C)cc1	0.0127	-18.0	?
FC(F)(F)c1cc(-c2cn3ccccc3n2)cc(C(F)(F)F)c1	-0.292	·	·
C[C@@H]1CN([C@H](C)CO)C(=O)c2cccc(NS(=O)(=O)c3cn(C)cn3)c2O[C@@H]1CN(C)CC1CCCCC1	0.498	1.1	60.4*
C[C@H](CO)N1C[C@H](C)[C@H](CN(C)Cc2ccc(C(F)(F)F)cc2)Oc2ccc(NC(=O)Nc3ccc(C(F)(F)F)cc3)cc2CC1=O	0.0497	-69.3	72.1*
C[C@@H]1CN([C@@H](C)CO)C(=O)c2cccc(NC(=O)c3cnccn3)c2O[C@H]1CN(C)Cc1ccc(C(F)(F)F)cc1	-0.361	-1.3	15.4
C[C@H](CO)N1C[C@H](C)[C@H](CN(C)Cc2ccc(-c3ccccc3)cc2)Oc2ccc(NC(=O)Nc3ccc4c(c3)OCO4)cc2C1=O	0.763	·	-6.5
C[C@@H]1CN([C@H](C)CO)C(=O)c2cccc(NC(=O)C3CCCCC3)c2O[C@H]1CN(C)Cc1ccc(Oc2ccccc2)cc1	-0.48	-26.7	69.1*
O=C1/C(=C/c2c[nH]c3ccccc23)CSc2ccccc21	0.255	·	·
C[C@H]1CN([C@@H](C)CO)C(=O)c2cc(NS(=O)(=O)c3cccs3)ccc2O[C@H]1CN(C)Cc1ccc(C(F)(F)F)cc1	-0.224	·	39.1
Cc1nc(N)nc(CSc2ccccc2)n1	-0.105	·	·
c1ccc(SCCN2CCN(CCSc3ccccc3)CC2)cc1	0.422	·	·

Bioassay records (PubChem)
